Screening results: PubChem BioAssay, Broad Institute
T cruzi intra – intracellular Trypanosoma cruzi inhibition; AID 651903; 22,000 tested, 4.9% active; activity score (inhibition), % at 5.01 µM; intracellular Trypanosoma cruzi in host cells, plate reader; in the data active = activity score above about 55%;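 note: parasites and compound incubated about four days before reading; 0% = median of neutral control wells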
A1 apoptosis 2 – blocks A1, raising caspase activity; 24,000 tested, under 10 active; AID 2465; caspase activation, % (no concentration beside the values); MEF A1-2A-BIM cells, caspase-Glo luminescence, 3 h; percent of clofoctol response, DMSO zero; in the data active = caspase activation above about 5.9%
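Evaluation: Caspase-3/7 activity from luminescence increase | Assay system: A1-2A-BIM mouse embryonic fibroblasts | Quantity: 2500 MEF cells/well | Medium: RPMI-1640 plus 10% FBS | Detection: Caspase-Glo 3/7 luminescence, 1 h at room temperature | Dosing: 50 nL compound per well, pinned | Timing: Cells settled overnight, compound exposure 3 h at 37 °C, 5% CO2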
INS-1E rescue – rescue of cytokine-induced death in INS-1E beta cells; 20,000 tested, 0.1% active; protection from cytokine-induced ATP loss, % at 10 µM; AID 488910; INS-1E cytokine-induced death, ATP luminescence, 48 h; normalised: neutral wells 0, positive control 100;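 active = mean replicate protection from cytokine-induced ATP loss at least 50% and at least 75% of replicates each reaching 50%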
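Assay system: INS-1E rat insulinoma cells. Amount: 8000 cells per well. Medium: phenol-red-free RPMI with 5% fetal bovine serum. Reagent: IL-1β, TNF-α and IFN-γ cytokine mix. Doses: one compound concentration, pin transfer. Schedule: 48 h co-treatment, 10 min post-lysis read. Detection: CellTiter-Glo luminescence measuring cellular ATP.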
Active calls of the source: *; ? = inconclusive; / = no result shown. Many of the other results were omitted from the sample, so hits are more common in it than they were.

SMILES	T cruzi intra	A1 apoptosis 2	INS-1E rescue
C[C@@H]1CN([C@H](C)CO)C(=O)c2cc(NC(=O)Nc3ccc4c(c3)OCO4)ccc2O[C@H]1CN(C)C(=O)NC1CCCCC1	1.1	-0.8	/
C[C@H](CO)N1C[C@H](C)[C@H](CN(C)CC2CCCCC2)Oc2ccc(NC(=O)Nc3ccc(F)cc3)cc2CC1=O	41.8	0.3	4.9
Cc1noc(C)c1S(=O)(=O)Nc1ccc2c(c1)C(=O)N([C@@H](C)CO)C[C@@H](C)[C@@H](CN(C)Cc1ccc(C(=O)O)cc1)O2	1.3	/	5.0
C[C@@H]1CN([C@H](C)CO)C(=O)c2cccc(NC(=O)C3CC3)c2O[C@@H]1CN(C)Cc1ccc(Cl)c(Cl)c1	14.3	/	4.0
C[C@H]1CN([C@@H](C)CO)C(=O)c2cccc(NC(=O)c3nc4ccccc4s3)c2O[C@@H]1CN(C)S(=O)(=O)c1ccc(Cl)cc1	78.5*	-1.4	-16.9
C[C@H]1CN([C@@H](C)CO)C(=O)c2cc(NC(=O)Nc3ccc(C(F)(F)F)cc3)ccc2O[C@H]1CN(C)Cc1ccc(-c2ccccc2)cc1	58.0*	/	-53.8
COc1ccc(C#Cc2cnc3c(c2)C(=O)N([C@H](C)CO)C[C@H](C)[C@H](CN(C)Cc2ccccc2)O3)cc1OC	15.4	-0.2	/
C[C@H]1CN([C@@H](C)CO)C(=O)Cc2cc(NC(=O)Cc3cn(C)c4ccccc34)ccc2O[C@@H]1CN(C)Cc1ccc(Oc2ccccc2)cc1	50.5	/	-15.4
C[C@@H]1CN([C@@H](C)CO)C(=O)c2cccc(NC(=O)CCCCCC(=O)Nc3ccccc3N)c2O[C@@H]1CN(C)S(=O)(=O)c1ccc(F)cc1	36.3	1.1	-0.2
COc1ccc(NC(=O)Nc2ccc3c(c2)C(=O)N([C@@H](C)CO)C[C@H](C)[C@H](CN(C)C(=O)Nc2ccc(C(F)(F)F)cc2)O3)cc1	3.0	-0.4	-3.9
Cc1ccc(S(=O)(=O)Nc2ccc3c(c2)C(=O)N([C@@H](C)CO)C[C@@H](C)[C@@H](CN(C)Cc2ccc(C(F)(F)F)cc2)OCCCC[C@H](C)O3)cc1	/	-1.5	/
Cc1noc(C)c1S(=O)(=O)Nc1ccc2c(c1)CC(=O)N([C@H](C)CO)C[C@@H](C)[C@H](CN(C)Cc1ccc(Oc3ccccc3)cc1)O2	69.4*	/	-7.2
Cc1ccc(S(=O)(=O)Nc2ccc3c(c2)CC(=O)N([C@H](C)CO)C[C@@H](C)[C@@H](CN(C)Cc2ccc(C(=O)Nc4ccccc4N)cc2)O3)cc1	59.7*	-0.4	-5.9
C[C@@H]1CN([C@@H](C)CO)C(=O)Cc2cc(NS(=O)(=O)c3ccc(F)cc3)ccc2O[C@@H]1CN(C)Cc1ccc(C(F)(F)F)cc1	?	-1.2	-40.6
CC(C)NC(=O)Nc1cccc2c1O[C@@H](CN(C)Cc1ccc(Oc3ccccc3)cc1)[C@@H](C)CN([C@H](C)CO)C2=O	-6.9	0.1	-33.4
C[C@H]1CN([C@@H](C)CO)C(=O)c2cccc(NC(=O)CCCCCC(=O)Nc3ccccc3N)c2O[C@@H]1CN(C)C(=O)Nc1ccccc1	/	1.2	/
C[C@@H]1CCCCO[C@H](CN(C)S(=O)(=O)c2ccc(Cl)cc2)[C@H](C)CN([C@@H](C)CO)C(=O)c2cc(NC(=O)Nc3ccc(C(F)(F)F)cc3)ccc2O1	/	0.3	/
C[C@@H]1CN([C@@H](C)CO)C(=O)c2cccc(NC(=O)c3ccncc3)c2O[C@@H]1CN(C)Cc1ccncc1	-6.6	/	9.2
C[C@H]1CN([C@@H](C)CO)C(=O)Cc2cc(NS(=O)(=O)c3ccc(F)cc3)ccc2O[C@@H]1CN(C)S(=O)(=O)c1ccc(Cl)cc1	3.4	0.8	8.1
C[C@@H]1CCCCO[C@H](CN(C)Cc2ccc(C(=O)Nc3ccccc3N)cc2)[C@@H](C)CN([C@H](C)CO)C(=O)c2cc(NS(=O)(=O)c3ccc(Cl)cc3)ccc2O1	78.4*	/	39.3
C[C@H]1CN([C@@H](C)CO)C(=O)Cc2cc(NS(=O)(=O)c3ccccc3)ccc2O[C@@H]1CN(C)Cc1ccc(-c2ccccc2)cc1	74.9*	/	-14.0
C[C@H](CO)N1C[C@H](C)[C@@H](CN(C)S(=O)(=O)c2cccs2)Oc2c(NC(=O)Nc3ccc(C(F)(F)F)cc3)cccc2C1=O	-9.9	0.3	-4.1
COC(=O)CCCCCCC(=O)N/N=C/c1cc(I)cc(I)c1O	88.0*	0.9	26.9
C[C@@H]1CN([C@H](C)CO)C(=O)Cc2cc(NC(=O)Nc3cccc4ccccc34)ccc2O[C@@H]1CN(C)Cc1ccc(Cl)c(Cl)c1	68.1*	/	-22.0
C[C@H](CO)N1C[C@H](C)[C@@H](CN(C)Cc2ccc(Cl)c(Cl)c2)Oc2c(NC(=O)Nc3cccc4ccccc34)cccc2C1=O	67.9*	-1.6	-17.2
